Compounds with a hit are over-represented: about 0.58% of the library has one in this group of screens.
TNF necrop inh: inhibitors of TNF-alpha induced necroptosis in Jurkat FADD-/- cells; activation (protection from cell death), % at 10 µM; AID 463075; Jurkat FADD-/- TNF necroptosis rescue, ATP luminescence, 24 h; 0 = TNF only, 100 = no-TNF cells; 220,000 compounds, 0.068% hits;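 active = activation, meaning protection from cell death, of at least 50% relative to plate controls; inactive = activation below 50%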;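 note: necroptosis triggered by 40 ng/mL TNF-alpha added together with compound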
zVAD death inh: L929 zVAD cell death inhibition. L929 zVAD necroptosis rescue, ATP luminescence, 24 h; with zVAD 60 µM. viability rescue, % at 10 µM. 220,000 compounds, 0.38% hits. AID 1377;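 active = activation, scaled between plate controls, above about 75%, limit read from the data; inactive = activation under that limit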;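 note: 0% = zVAD with DMSO and 100% = DMSO alone without zVAD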
Rad51 HR inh: Rad51 (human) homologous recombination inhibition | Q06609 | hRad51 DNA strand exchange, fluorescence dequenching | inhibition, % at 10 µM | 200,000 compounds, 0.085% hits;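 active = inhibition above 40% at the single screening dose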;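 note: 0% = DMSO control wells and 100% = blanks with heterologous ssDNA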
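material = hRad51 filaments on single-stranded DNA | timing = filaments 15 min 37 °C, then compound 30 min | signal = FRET fluorescence dequenching, excitation 485 nm, emission 520 nm | benchmarks = control wells and blank wells on each plate | evaluation = percent inhibition relative to plate controls and blanks | compound = 10 µM final, single point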
Pf gametocyte: inhibitors of late stage P. falciparum gametocyte viability; 150,000 compounds, 0.065% hits; inhibition, % at 10.9 µM; P. falciparum stage V gametocytes, ATP luminescence, 24 h; AID 743093;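 active = inhibition above the mean plus 3 SD of compounds within the control limits, set per campaign, cut at about 38% in these data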;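 note: 0% = DMSO wells and 100% = medium only without gametocytes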
Mdm2 ligase inh: inhibitors of human Mdm2 E3 ubiquitin ligase; Q00987; cell-based MDM2 ubiquitination luciferase reporter, 2 h; 0 = plate control, 100 = twice control, blank-subtracted; signal enhancement, % at 5 µM; 210,000 compounds, 0.11% hits; AID 1230;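 active = signal enhancement of 30% or more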;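 note: luminescence tracks abundance of the self-degrading MDM2-luciferase fusion protein; higher signal means inhibition of MDM2 E3 ligase activity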
Target sequence (Q00987 whole entry, looked up, the tested form may be a part): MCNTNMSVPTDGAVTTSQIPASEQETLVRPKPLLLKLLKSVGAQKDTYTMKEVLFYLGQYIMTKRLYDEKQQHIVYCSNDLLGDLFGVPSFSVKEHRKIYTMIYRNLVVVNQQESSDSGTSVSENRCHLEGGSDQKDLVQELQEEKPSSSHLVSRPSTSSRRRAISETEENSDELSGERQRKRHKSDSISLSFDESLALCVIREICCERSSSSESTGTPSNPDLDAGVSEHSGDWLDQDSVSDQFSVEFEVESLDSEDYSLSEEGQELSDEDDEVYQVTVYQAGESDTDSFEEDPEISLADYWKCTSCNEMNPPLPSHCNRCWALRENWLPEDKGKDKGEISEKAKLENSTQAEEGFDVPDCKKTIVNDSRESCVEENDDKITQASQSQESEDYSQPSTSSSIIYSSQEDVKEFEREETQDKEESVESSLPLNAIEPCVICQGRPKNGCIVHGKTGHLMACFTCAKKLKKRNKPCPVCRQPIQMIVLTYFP
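Assay system: stable mammalian line carrying autodegrading MDM2–luciferase fusion reporter; Input: 2000 cells in each well; Compound dosing: single-point 5 µM; Schedule: 2 h compound exposure at 37 °C; Signal: SteadyLite luciferase luminescence after 15 min room-temperature reagent incubation; Evaluation: % luminescence enhancement versus blank-corrected plate control mean; Benchmarks: plate controls and plate blanks.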
* = called active by the depositor; / = no result given.

SMILES | TNF necrop inh | zVAD death inh | Rad51 HR inh | Pf gametocyte | Mdm2 ligase inh
O=C(NNc1c(Cl)cccc1Cl)C1CCC1 | 75* | 6 | -3 | 17 | 6
COc1cccc(/C=C/C(=O)c2cccc([N+](=O)[O-])c2)c1OC | -5 | 0 | 80* | -21 | 3
COc1cccc(/C=N/NC(=O)c2[nH]c(C)c(C(=O)N/N=C/c3cccc(OC)c3)c2C)c1 | -1 | 1 | -22 | -3 | 36*
CC(=O)Nc1ccc(NC(=O)c2ccc(Cl)nc2)cc1 | 4 | 0 | 42* | 0 | /
Cc1ccc(C(=O)NN2C(=O)/C(=C/c3cccn3C)SC2=S)cc1 | 3 | 0 | -29 | 11 | 30*
COc1ccc(-c2nc(C)c(C(C)=O)n2O)cc1 | -2 | 0 | 7 | / | 30*
COc1ccc(CCNC(=O)COC(=O)c2cnc(C)cn2)cc1OC | 0 | 1 | -4 | / | 31*
CCCN1C=CC(=C/C=C(\C#N)C(=O)OCC)C=C1 | 3 | 89* | -231 | / | -23
O=C(COc1ccccc1Cl)NC(=O)NC1CCCC1 | 57* | 1 | -7 | / | -8
Cn1c(Cn2nnc3ccccc32)nnc1SCC(=O)Nc1nccs1 | 2 | 1 | -13 | 4 | -4
COc1ccc(C(=O)N/N=C/c2ccccc2C(=O)O)cc1OC | 1 | 0 | 41* | -8 | /
C=CCON/C(CCC)=C1\C(=O)C(C(=O)OC)C(C)(C)CC1=NC (stereo not given) | 0 | 0 | 29 | -6 | -1
O=c1/c(=C/c2ccc(O)cc2)sc2n1CCCN=2 | -5 | 4 | -4 | / | -10
CCCCC/C=C/C1=CC(=O)C[C@H](c2ccc(OC)c(OC)c2)C1 | / | / | / | -1 | /
CCOC(=O)c1ccc(NC(=O)CSc2ccc(-c3ccncc3)nn2)cc1 | 2 | 1 | -4 | 22 | -4
C=CCC[C@@H](Cc1ccc(F)cc1)C(=O)OC[C@@H]1CCCN1C(=O)[C@@H](CC=C)CC(=O)N[C@@H](CO)Cc1ccccc1 | / | / | / | 5 | /
CC(C)CC(=O)NC(Nc1ccc([N+](=O)[O-])cc1)C(Cl)(Cl)Cl (stereo not given) | -1 | 1 | -29 | -21 | 9
O=C(O)CN1C(=O)/C(=C/c2ccc(SCc3ccccc3)o2)SC1=S | -12 | 0 | -194 | -2 | -13
O=C(CSc1nnnn1-c1ccc(F)cc1F)Nc1ccccc1F | / | / | / | -6 | /
CC(NC(=O)C(=O)NN=C1CCCC1)c1ccccc1 (stereo not given) | 0 | 3 | 19 | 4 | -2
CCOC(=O)C(=CNc1cccnc1Oc1ccc(C)c2c1CCC2)C(=O)OCC | -3 | 0 | -7 | 10 | -13
CCN1C(=O)[C@@H]2[C@H](C1=O)[C@@H]1C(=O)Nc3ccccc3C(=O)N1[C@@H]2c1ccc(Br)cc1 | / | / | / | 18 | /
Fc1ccc(-c2nnsc2Sc2ccccn2)cc1 | -1 | 2 | 3 | 1 | -6
O=C(CCCN1C(=O)/C(=C/c2cccs2)SC1=S)NNC(=O)c1cccnc1 | 2 | 0 | 42* | 13 | /
CCn1c(O)c(C=NCc2ccccc2)sc1=S | 68* | -1 | 13 | 11 | -8
SMILES | TNF necrop inh | zVAD death inh | Rad51 HR inh | Pf gametocyte | Mdm2 ligase inh
Cc1nnc(Sc2cc(C(=O)NCc3ccco3)c3ccccc3n2)s1 | 0 | 97* | 3 | / | -13
O=C1CNC(=S)N1CCc1ccccc1Cl | 1 | 0 | -10 | -10 | -10
CC(=O)OC(C(=O)NC1CCCCC1)c1ccc(Cl)c(Cl)c1 (stereo not given) | 70* | 3 | -2 | 4 | -14
COc1cccc(C2=NOC(C(=O)N3CCN(C(=O)c4ccco4)CC3)C2)c1 (stereo not given) | 2 | 77* | -6 | / | -5
COc1cccc2c1C(=O)c1c(O)c3c(c(O)c1C2=O)C[C@@](O)(C(=O)CO)C[C@@H]3O[C@H]1C[C@H](N)[C@H](O)[C@H](C)O1 | -25 | 56 | 66* | / | /
O=C(CN1CCN(c2ncccn2)CC1)NCc1ccccc1 | 0 | 2 | -1 | / | 103*
COc1ccc(NC(=O)COC(=O)CCNS(=O)(=O)c2ccc(Cl)cc2)cc1 | 9 | 0 | 43* | 18 | /
COc1ccc(-c2nn(-c3ccccc3)cc2C(=O)Nc2nccs2)cc1 | -4 | 0 | -1 | -8 | -26
CCOC(=O)c1c(NS(C)(=O)=O)sc2c1CCC(C)C2 (stereo not given) | -3 | 0 | 89* | -27 | -11
CN(C)S(=O)(=O)c1ccc(NC=O)cc1 | 1 | 0 | -3 | / | 14
COc1ccc(NC(=O)Nc2cc(C)cc(C)c2)cn1 | 4 | 5 | -40 | -6 | -9
Cc1ccc(CN2CCSc3sccc3C2=O)cc1 | 83* | 12 | -8 | / | -7
COc1ccc(/C=C/C(=O)c2ccc[nH]2)c(OC)c1OC | 14 | 52 | 3 | -3 | -2
N#Cc1c(N)nc2c(c1-c1cccc(O)c1)CCCCCC2 | -4 | 0 | / | / | 147*
O=C(CSc1ccc(-c2ccco2)nn1)NC1CCCC1 | 1 | 1 | -3 | / | 32*
CC1CCC(NC(=O)C2CCC(CNc3c(N4CCCCC4)c(=O)c3=O)CC2)CC1 (stereo not given) | 4 | 1 | 2 | -31 | -10
CCOC(=O)COc1ccc(C2CC(C)=NN2c2ccccc2)cc1 (stereo not given) | 2 | 8 | 1 | -26 | 32*
COCCn1c(=NC(=O)c2ccc(S(=O)(=O)N3CCCc4ccccc43)cc2)sc2cc(S(C)(=O)=O)ccc21 | 1 | 0 | -14 | 4 | 42*
CC(=O)/C=C/n1c(=S)oc2ccccc21 | 23 | 12 | / | -5 | 51*
CCOC(=O)N1CCN(c2c(-c3ccc(C)cc3)c(=O)c2=O)CC1 | 1 | -1 | 80* | -5 | -4
COC(=O)c1ccccc1NC(=O)C(C)c1ccc([N+](=O)[O-])cc1 (stereo not given) | -1 | 0 | 42* | 2 | -12
Cc1nc(CSc2nsc(/C=C/N(C)C)c2C#N)cs1 | 0 | 27 | -15 | -27 | 31*
CC(C)c1ccccc1NC(=S)N1CCN(Cc2ccc3c(c2)OCO3)CC1 | -2 | 0 | 48* | / | 0
O=C(/C=C/c1cn(CC(O)CN2CCOCC2)c2ccccc12)c1cccs1 (stereo not given) | 2 | -1 | -84 | / | -17
CC[N+]1=C(C)C(C)(C)c2cc(C)ccc21 | -4 | -1 | -12 | 14 | -12
Cc1cc2ncn(C(=O)N3CCC(C)CC3)c2cc1C | 3 | 0 | 6 | / | 38*
CNC(=O)c1oc(-c2ccccc2)nc1C | 1 | 1 | 10 | 7 | 0
CCC(=O)Nc1nc2ccc(S(C)(=O)=O)cc2s1 | -6 | 63 | -7 | / | -21
Cn1c(=S)oc2ccccc21 | 0 | 0 | 14 | 5 | 4

Assay outcomes as filed in PubChem BioAssay.
